Activity calls are given as the source filed them. No cut-off for these calls is given here.
Tests used:
Caenorhabditis elegans [1] = assay: Induction of dauer formation in wild type Caenorhabditis elegans Bristol […] at 25 degC; format: functional, organism-based
How it was run: (§1)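 Wild-type N2 eggs were laid on plates containing a range of ascaroside concentrations plus a little food, then held at 20 °C or 25 °C, and percent dauer formation was scored. Each value is the mean of three experiments. EC50 was taken as half-maximal activity from a sigmoidal fit with the lower limit fixed at 0 and the upper limit left free.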

Caenorhabditis elegans [2] = assay: Induction of dauer formation in wild type Caenorhabditis elegans Bristol […] at 20 degC; format: functional, organism-based; how it was run: as §1
Caenorhabditis elegans [3] = assay: Induction of dauer formation in Caenorhabditis elegans Bristol daf-7(1372) mutant at 20 degC; format: functional, organism-based
How it was run: (§2)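 Dauer formation assay: eggs were laid on agar plates containing a range of ascaroside concentrations plus a small amount of food, and percent dauer formation was scored. Stock worms were maintained at 20–23 °C on NG plates made with Noble agar and seeded with E. coli OP50.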

Caenorhabditis elegans [4] = assay: Induction of dauer formation in Caenorhabditis elegans Bristol osm-9(ky10) mutant at 20 degC; format: functional, organism-based; how it was run: as §2
Caenorhabditis elegans [5] = assay: Induction of dauer formation in Caenorhabditis elegans Bristol ocr-2(ak47) mutant at 20 degC; format: functional, organism-based; how it was run: as §2
Caenorhabditis elegans [6] = assay: Induction of dauer formation in Caenorhabditis elegans Bristol tax-2(p691) mutant at 20 degC; format: functional, organism-based; how it was run: as §2
Caenorhabditis elegans [7] = assay: Induction of dauer formation in Caenorhabditis elegans Bristol tax-4(p678) mutant at 20 degC; format: functional, organism-based; how it was run: as §2
Caenorhabditis elegans [8] = assay: Induction of dauer formation in Caenorhabditis elegans Bristol egl-4(ks61) mutant at 20 degC; format: functional, organism-based; how it was run: as §2
Caenorhabditis elegans [9] = assay: Induction of dauer formation in wild type Caenorhabditis elegans Bristol N2 at 73 uM

Row | EC50 (Caenorhabditis elegans [1]) [nM] | EC50 (Caenorhabditis elegans [2]) [nM] | SMILES | Activity (Caenorhabditis elegans [3]) | Activity (Caenorhabditis elegans [4]) | Activity (Caenorhabditis elegans [5]) | Activity (Caenorhabditis elegans [6]) | Activity (Caenorhabditis elegans [7]) | Activity (Caenorhabditis elegans [8]) | Activity (Caenorhabditis elegans [9])
1 | 370 | 1100 | C[C@H](CCCC/C=C/C(=O)O)O[C@@H]1O[C@@H](C)[C@H](O)C[C@H]1O | inactive | inactive | inactive | inactive | inactive | inactive | Active
2 | 18000 | 88000 | C[C@H](CCCCC(=O)O)O[C@@H]1O[C@@H](C)[C@H](O)C[C@H]1O [DAUMONE] | inactive | inactive | inactive | inactive | inactive | inactive | 
3 | 120 | 460 | CC(=O)CC[C@@H](C)O[C@@H]1O[C@@H](C)[C@H](O)C[C@H]1O | inactive | inactive | inactive | inactive | inactive | inactive | Active

Reference: ChEMBL document CHEMBL1221202, “Small-molecule pheromones that control dauer development in Caenorhabditis elegans” (Nat Chem Biol, 2007)
